Test [1] concerns the target T1, Muscarinic acetylcholine receptor (Rattus norvegicus) (UniProt P08482+P08483+P08485+P08911+P10980). The note with it: 10 uM.
Test [2] deals with T1, Muscarinic acetylcholine receptor (Rattus norvegicus). The note with it: 1 uM.
Test [3] concerns the target T2, Muscarinic acetylcholine receptor M3 (Homo sapiens, UniProt P20309). The note with it: CHO, at 100 µM.
Target sequence in this assay (P20309 whole entry, looked up): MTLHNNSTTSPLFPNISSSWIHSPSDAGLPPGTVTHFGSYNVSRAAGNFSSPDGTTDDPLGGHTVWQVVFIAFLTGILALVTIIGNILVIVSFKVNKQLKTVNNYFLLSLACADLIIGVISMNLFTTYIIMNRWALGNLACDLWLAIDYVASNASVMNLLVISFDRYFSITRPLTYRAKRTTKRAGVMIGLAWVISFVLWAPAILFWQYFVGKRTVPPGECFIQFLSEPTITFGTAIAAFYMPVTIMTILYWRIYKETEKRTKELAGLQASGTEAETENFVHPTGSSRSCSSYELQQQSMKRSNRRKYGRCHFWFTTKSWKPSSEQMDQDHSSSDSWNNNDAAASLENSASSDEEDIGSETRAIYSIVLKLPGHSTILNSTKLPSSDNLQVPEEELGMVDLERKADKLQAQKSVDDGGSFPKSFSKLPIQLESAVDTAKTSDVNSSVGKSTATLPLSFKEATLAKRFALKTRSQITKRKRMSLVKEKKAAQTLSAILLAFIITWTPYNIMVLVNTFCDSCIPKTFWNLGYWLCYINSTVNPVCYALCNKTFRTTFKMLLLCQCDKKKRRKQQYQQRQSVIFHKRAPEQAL
In test [4] the target is T3, Muscarinic acetylcholine receptor M1 (Homo sapiens, UniProt P11229).
T3 sequence (P11229 whole entry): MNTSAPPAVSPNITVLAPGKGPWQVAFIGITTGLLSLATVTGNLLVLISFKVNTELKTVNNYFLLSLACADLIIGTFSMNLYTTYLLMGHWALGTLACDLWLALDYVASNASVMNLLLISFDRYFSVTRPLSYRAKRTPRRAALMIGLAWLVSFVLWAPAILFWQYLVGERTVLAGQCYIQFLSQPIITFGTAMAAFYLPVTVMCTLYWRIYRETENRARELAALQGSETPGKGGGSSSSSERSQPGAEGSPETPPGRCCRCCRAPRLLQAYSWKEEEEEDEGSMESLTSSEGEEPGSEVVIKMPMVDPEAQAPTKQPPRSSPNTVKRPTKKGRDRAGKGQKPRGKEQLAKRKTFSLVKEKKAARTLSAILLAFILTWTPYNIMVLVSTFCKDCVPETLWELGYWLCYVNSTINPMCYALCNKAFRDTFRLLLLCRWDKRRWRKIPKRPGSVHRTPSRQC
Kind of test: Displacement of [3H]NMS from human M1 AChR expressed in CHO cell membranes after 1 to 2 hrs by liquid scintillation spectrometry method. Format: cell-based. (In general: Displacement assays read how much labelled ligand stays bound in the presence of the test substance.)

For test [5], the species on record is Homo sapiens. Kind of test: Selectivity ratio of Ki for displacement of [3H]NMS from human M1 AChR expressed in CHO cell membranes to Ki for displacement of [3H]NMS from human M5 AChR expressed in CHO cell membranes.
The target of test [6] is T4, Muscarinic acetylcholine receptor M2 (Homo sapiens) (UniProt P08172).
T4 sequence (whole entry): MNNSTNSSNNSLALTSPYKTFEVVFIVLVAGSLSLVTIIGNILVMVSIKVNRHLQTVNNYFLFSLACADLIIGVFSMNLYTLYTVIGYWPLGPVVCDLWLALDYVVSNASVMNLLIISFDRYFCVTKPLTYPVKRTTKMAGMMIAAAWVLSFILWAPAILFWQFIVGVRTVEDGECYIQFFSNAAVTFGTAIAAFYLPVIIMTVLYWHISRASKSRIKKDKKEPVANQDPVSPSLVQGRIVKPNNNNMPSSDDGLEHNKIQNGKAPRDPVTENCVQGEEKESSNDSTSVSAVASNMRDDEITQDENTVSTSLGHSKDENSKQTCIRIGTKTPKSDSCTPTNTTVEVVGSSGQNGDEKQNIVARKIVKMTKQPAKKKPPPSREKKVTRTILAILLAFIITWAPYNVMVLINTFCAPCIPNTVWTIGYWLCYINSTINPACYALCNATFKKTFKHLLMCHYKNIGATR
Kind of test: Displacement of [3H]NMS from human M2 AChR expressed in CHO cell membranes at 100 uM after 1 to 2 hrs by liquid scintillation spectrometry method relative to control. The gist of the method:
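CHO membranes expressing the human subtype (20 µg protein/well) with 0.3 nM [3H]NMS and analog (1 nM–100 µM) in 50 mM Tris-HCl pH 7.4, 2 h at 25 °C. Filtered on GF/B, washed, counted by scintillation. IC50 taken from curves to give Ki; three independent experiments in duplicate.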

In test [7] the target is T2, Muscarinic acetylcholine receptor M3. Kind of test: Displacement of [3H]NMS from human M3 AChR expressed in CHO cell membranes after 1 to 2 hrs by liquid scintillation spectrometry method. Format: cell-based.
Target sequence in this assay (P20309 whole entry): as the sequence (P20309 whole entry, looked up) above
Test [8] has as its target T5, Muscarinic acetylcholine receptor M2 (Homo sapiens, UniProt P08172).
T5 sequence (P08172 whole entry): T4 sequence (whole entry)
Kind of test: Displacement of [3H]NMS from human M2 AChR expressed in CHO cell membranes after 1 to 2 hrs by liquid scintillation spectrometry method. An outline of the steps:
(§1)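 CHO membranes expressing the human subtype (20 µg protein/well) with 0.3 nM [3H]NMS and analog (1 nM–100 µM) in 50 mM Tris-HCl pH 7.4, 2 h at 25 °C. […] Filtered on GF/B, washed, counted by scintillation. IC50 taken from curves to give Ki; three independent experiments in duplicate.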

The target in test [9] is T6, Muscarinic acetylcholine receptor M5 (Homo sapiens) (UniProt P08912).
T6 sequence (whole entry): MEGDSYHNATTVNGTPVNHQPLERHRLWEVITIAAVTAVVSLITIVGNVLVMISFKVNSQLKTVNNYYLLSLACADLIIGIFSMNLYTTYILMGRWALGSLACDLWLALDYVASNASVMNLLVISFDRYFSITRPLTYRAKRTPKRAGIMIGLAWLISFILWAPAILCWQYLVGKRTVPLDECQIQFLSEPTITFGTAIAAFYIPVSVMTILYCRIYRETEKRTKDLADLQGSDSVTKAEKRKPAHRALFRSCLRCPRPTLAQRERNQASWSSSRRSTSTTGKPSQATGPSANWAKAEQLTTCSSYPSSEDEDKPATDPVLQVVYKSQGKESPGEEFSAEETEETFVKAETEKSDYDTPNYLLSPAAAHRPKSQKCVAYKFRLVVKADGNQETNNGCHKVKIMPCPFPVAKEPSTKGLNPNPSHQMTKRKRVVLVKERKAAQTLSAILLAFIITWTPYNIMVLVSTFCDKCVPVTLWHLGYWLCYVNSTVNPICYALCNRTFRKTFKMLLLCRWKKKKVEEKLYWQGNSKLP
Nature of the test: Displacement of [3H]NMS from human M5 AChR expressed in CHO cell membranes at 100 uM after 1 to 2 hrs by liquid scintillation spectrometry method relative to control. An outline of the steps: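 CHO membranes expressing human M5 (10 µg protein/well) with 0.3 nM [3H]NMS and analog (1 nM–100 µM) in 50 mM Tris-HCl pH 7.4, 2 h at 25 °C. […] Filtered on GF/B, counted by scintillation. IC50 converted to Ki; three independent experiments in duplicate.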

The target in test [10] is T7, Muscarinic acetylcholine receptor M5 (Homo sapiens, UniProt P08912).
T7 sequence (P08912 whole entry): T6 sequence (whole entry)
Nature of the test: Displacement of [3H]NMS from human M5 AChR expressed in CHO cell membranes after 1 to 2 hrs by liquid scintillation spectrometry method. An outline of the steps:
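CHO membranes expressing human M5 (10 µg protein/well) with 0.3 nM [3H]NMS and analog (1 nM–100 µM) in 50 mM Tris-HCl pH 7.4, 2 h at 25 °C. Filtered on GF/B, counted by scintillation. IC50 converted to Ki; three independent experiments in duplicate.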

The species entered for test [11] is Homo sapiens. Nature of the test: Selectivity ratio of Ki for displacement of [3H]NMS from human M2 AChR expressed in CHO cell membranes to Ki for displacement of [3H]NMS from human M3 AChR expressed in CHO cell membranes.
The target of test [12] is T8, Muscarinic acetylcholine receptor M1 (Homo sapiens) (UniProt P11229).
T8 sequence (whole entry): T3 sequence (P11229 whole entry)
The settings on record: CHO, at 100 µM.

The target in test [13] is T9, Muscarinic acetylcholine receptor M4 (Homo sapiens, UniProt P08173).
T9 sequence (P08173 whole entry): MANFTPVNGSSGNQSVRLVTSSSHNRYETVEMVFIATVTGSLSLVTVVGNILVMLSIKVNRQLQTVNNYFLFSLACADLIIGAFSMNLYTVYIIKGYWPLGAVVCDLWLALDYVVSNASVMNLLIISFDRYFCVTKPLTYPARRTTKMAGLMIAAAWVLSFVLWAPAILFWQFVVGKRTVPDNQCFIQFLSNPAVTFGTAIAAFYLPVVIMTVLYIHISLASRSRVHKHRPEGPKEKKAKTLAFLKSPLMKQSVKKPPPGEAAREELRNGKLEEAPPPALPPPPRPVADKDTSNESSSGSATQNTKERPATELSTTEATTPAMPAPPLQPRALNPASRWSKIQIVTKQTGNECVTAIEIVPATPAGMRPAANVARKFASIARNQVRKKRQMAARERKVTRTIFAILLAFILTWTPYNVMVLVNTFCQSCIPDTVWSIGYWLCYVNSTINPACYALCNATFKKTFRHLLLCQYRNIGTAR
Kind of test: Displacement of [3H]NMS from human M4 AChR expressed in CHO cell membranes after 1 to 2 hrs by liquid scintillation spectrometry method. The gist of the method:
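Human M4-expressing CHO membranes (20 µg protein/well) incubated 2 h at 25 °C with 0.3 nM [3H]NMS and analog (1 nM–100 µM) in 50 mM Tris–HCl pH 7.4. […] Filtered, washed, counted by scintillation. IC50 taken from inhibition curves, Ki from three independent duplicate experiments (mean ± SEM).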

Test [14] addresses T10, Muscarinic acetylcholine receptor M4 (Homo sapiens) (UniProt P08173).
T10 sequence (whole entry): T9 sequence (P08173 whole entry)
Kind of test: Displacement of [3H]NMS from human M4 AChR expressed in CHO cell membranes at 100 uM after 1 to 2 hrs by liquid scintillation spectrometry method relative to control. An outline of the steps:
as §1

Molecules are shown by their SMILES.

The source of these data is ChEMBL document CHEMBL4371071, “Muscarinic agonist, (±)-quinuclidin-3-yl-(4-fluorophenethyl)(phenyl)carbamate: High affinity, but low subtype selectivity for human M1 - M5 muscarinic acetylcholine receptors” (Bioorg Med Chem Lett, 2019).

The term inhibition denotes the relative decrease from the control value, in per cent. For `CN1[C@@H]2C[C@H](OC(=O)[C@H](CO)c3ccccc3)C[C@H]1[C@@H]1O[C@@H]12`, the inhibition in test [1] turned out to be 59%; in [2], 51%.
One may read the Ki as a dissociation constant, usually derived from enzyme kinetics or from competition with a known ligand. A higher Ki goes with weaker binding. On to `Cc1ccc(COC(=O)N(c2ccccc2)C2CN3CCC2CC3)cc1F` (centres undefined), for which the Imax in test [3] was 99%; in test [6], 99.7%; in test [9] it was 97.4%; in test [12], 100%. In addition, the Ki in test [4] is 40 nM; in test [7] it was 20 nM; in test [8], 30 nM; in [10] it was 30 nM. Further, the Ratio Ki was found to be 1.2 in the test listed under Homo sapiens [5] and 1.3 in the test filed under Homo sapiens [11].
`COc1ccc(CCN(C(=O)OC2CN3CCC2CC3)c2ccccc2)cc1` (racemic): the Ki in test [13] is 25 nM; in test [4], 10 nM; in [7] it was 8 nM; in test [8], 130 nM; in test [10] it was 10 nM. For the same compound, the Imax in test [3] was found to be 99.9%; in test [6], 99.7%; in test [14], 99.9%; in test [9], 100%; in test [12], 100%. Further, the Ratio Ki is 1 in the test listed under Homo sapiens [5] and 17.1 in the test filed under Homo sapiens [11].
